Each structure is given as a SMILES string. Active and inactive are the calls of the source. No cut-off for these calls is given here.

Experimental findings from ChEMBL document CHEMBL1156008, “Synthesis of novel isoluminol probes and their use in rapid bacterial assays” (Bioorg Med Chem Lett, 2009) are described below.

For test [1], the system named is Escherichia coli. The test is described as follows: Binding affinity to Escherichia coli ATCC 47076 membrane surface measured after second washout with buffer by fluorescence assay. The test is classed as functional, organism-based. The method, boiled down:
(§1)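 Cell pellets were exposed to peptide-isoluminol probe in pH 6.4 phosphate buffer (0.01 M, 0.1 ionic strength). Probe remaining on cells was then tracked through repeated buffer wash cycles by fluorescence at ex 360/em 430 nm.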

Test [2] relates to Salmonella typhimurium. Kind of test: Binding affinity to Salmonella Typhimurium ATCC 14028 membrane surface by fluorescence assay. The settings on record: Salmonella enterica subsp. enterica serovar Typhimurium. The test is classed as functional, organism-based. In a few lines: as §1
In test [3] the test system is Lactococcus lactis. Kind of test: Binding affinity to Lactococcus lactis subsp. lactis C2 ATCC 11454 membrane surface by fluorescence assay. The test is classed as functional. In a few lines:
(§2)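 L. lactis C2 grown 18 h at 27 °C in M17 (4% v/v inoculum). 200 µl culture, in triplicate, pelleted (9000g, 2 °C, 10 min); supernatant background subtracted. Pellet resuspended in peptide-isoluminol probe (DMF, diluted in pH 6.4 phosphate buffer, 0.01 M, 0.1 ionic strength) for 10 min at 27 °C. Fluorescence read at ex 360/em 430 nm, then repeated centrifugation/buffer washes; fraction retained calculated.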

For test [4], the system named is Staphylococcus aureus. Kind of test: Binding affinity to Staphylococcus aureus ATCC 25923 membrane surface measured after second washout with buffer by fluorescence assay. The test is classed as functional, organism-based. The method, boiled down: as §1
Test [5] deals with Lactococcus lactis. Kind of test: Binding affinity to Lactococcus lactis subsp. lactis C2 ATCC 11454 membrane surface measured after first washout with buffer by fluorescence assay. The format is functional. In a few lines:
as §2

Test [6] relates to Escherichia coli. Kind of test: Binding affinity to Escherichia coli ATCC 47076 membrane surface by fluorescence assay. The format is functional, organism-based. The method, boiled down:
as §1

For test [7], the system named is Salmonella typhimurium. The test is described as follows: Binding affinity to Salmonella Typhimurium ATCC 14028 membrane surface measured after second washout with buffer by fluorescence assay. The test is classed as functional, organism-based. The following applies: Salmonella enterica subsp. enterica serovar Typhimurium. In a few lines: as §1
For test [8], the system named is Staphylococcus aureus. Kind of test: Binding affinity to Staphylococcus aureus ATCC 25923 membrane surface by fluorescence assay. The format is functional, organism-based. In a few lines:
as §1

The test system of test [9] is Lactococcus lactis. The test is described as follows: Binding affinity to Lactococcus lactis subsp. lactis C2 ATCC 11454 membrane surface measured after second washout with buffer by fluorescence assay. The test is classed as functional. In a few lines: as §2
Test [10] relates to Salmonella typhimurium. The test is described as follows: Binding affinity to Salmonella Typhimurium ATCC 14028 membrane surface measured after fourth washout with buffer by fluorescence assay. The settings on record: Salmonella enterica subsp. enterica serovar Typhimurium. The test is classed as functional, organism-based. In a few lines:
as §1

Test [11] has as its system Escherichia coli. Kind of test: Binding affinity to Escherichia coli ATCC 47076 membrane surface measured after fourth washout with buffer by fluorescence assay. The test is classed as functional, organism-based. The method, boiled down:
as §1

In the case of `CCN(CCCCCCNC(=O)COCC(=O)NC(CCC(=O)O)C(=O)NC(CCC(=O)O)C(=O)O)c1ccc2c(=O)[nH][nH]c(=O)c2c1` (centres undefined), the outcome with Escherichia coli [1], in the test on Staphylococcus aureus [4], in the test on Lactococcus lactis [5], in the test on Salmonella typhimurium [7] and with Lactococcus lactis [9] was Active. Further, the Activity in the test with Salmonella typhimurium [2], in the test with Lactococcus lactis [3], in the test on Escherichia coli [6] and in the test with Staphylococcus aureus [8] was 15% throughout.

For the compound `CCN(CCCCCCNC(=O)COCC(=O)N[C@@H](CCCCN)C(=O)N[C@@H](CCCCN)C(=O)N[C@@H](CCCCN)C(=O)O)c1ccc2c(=O)[nH][nH]c(=O)c2c1`, the outcome with Salmonella typhimurium [10] and in the test on Escherichia coli [11] was Active. The values for the Activity in the test with Lactococcus lactis [3], with Lactococcus lactis [5] and in the test with Lactococcus lactis [9] were 34%, 23% and 10%, respectively.
